Laboratory results taken from ChEMBL document CHEMBL5724801, “EUbOPEN Chemogenomics Library - Multiplex” (2024).
Several values for one entry are separate records, joined by “and”; a condition that tells them apart may be missing. Equal values may be shown once.

System: HEK-293T
Test: Multiplex assay against HEK293T
Assay type: toxicity, cell-based
Details: human
Summary of the method: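 Phenotypes for tubulin, mitochondrial mass and membrane permeability are expressed as per cents of healthy-nucleus cells. Cells were stained live at seeding with Hoechst33342, BioTracker Green Microtubule Cytoskeleton Dye, MitoTracker Red and Annexin V Alexa Fluor 680, then imaged after compound addition on a CQ1 microscope at 37°C and 5% CO2. Machine-learning gating in CellPathfinder separated Hoechst high-intensity objects from normal cells, divided normal cells by nuclear state (healthy, pyknosed, fragmented) and divided pyknosed cells into mitotic or apoptotic.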

[1] = 12 h, 1 µM, compound concentration 1 uM
[2] = 12 h, 10 µM, compound concentration 10 uM
[3] = 24 h, 1 µM, compound concentration 1 uM
[4] = 24 h, 10 µM, compound concentration 10 uM
[5] = 48 h, 1 µM, compound concentration 1 uM
[6] = 48 h, 10 µM, compound concentration 10 uM

Compound: CC(C)CNc1nc(N2CCN(CC3CCCOC3)CC2)ncc1C(=O)NCc1ccccc1 (stereo not given)
- Population Apoptotic (%) [1]: 11.7% and 11.21%
- Population Fragmented Nuclei (%) [1]: 1.89% and 4.9%
- Population Hoechst High Intensity Objects (%) [1]: 0.31% and 0%
- Population Membrane Permeable-Phenotype (%) [1]: 0%
- Population Mitotic Cells (%) [1]: 88.3% and 88.79%
- Population Normal (%) [1]: 99.69% and 100%
- Population Pyknosed Nuclei (%) [1]: 53.94% and 81.12%
- Population Tubulin-Different-Phenotype (%) [1]: 13.57% and 25%
- Total Cell Count [1]: 318 and 143
- Population Apoptotic (%) [2]: 30.6% and 27.73%
- Population Fragmented Nuclei (%) [2]: 4.29% and 5.11%
- Population Hoechst High Intensity Objects (%) [2]: 1.06% and 0%
- Population Membrane Permeable-Phenotype (%) [2]: 0%
- Population Mitochondria Different-Phenotype (%) [2]: 23.53% and 63.64%
- Population Mitotic Cells (%) [2]: 69.4% and 72.27%
- Population Normal (%) [2]: 98.94% and 100%
- Population Pyknosed Nuclei (%) [2]: 65.36% and 86.86%
- Population Tubulin-Different-Phenotype (%) [2]: 85.88% and 81.82%
- Total Cell Count [2]: 283 and 137
- Population Apoptotic (%) [3]: 21.51% and 22.81%
- Population Fragmented Nuclei (%) [3]: 1.41% and 5.26%
- Population Hoechst High Intensity Objects (%) [3]: 0.2% and 0%
- Population Membrane Permeable-Phenotype (%) [3]: 1.89% and 0%
- Population Mitochondria Different-Phenotype (%) [3]: 30.6% and 36.67%
- Population Mitotic Cells (%) [3]: 78.49% and 77.19%
- Population Normal (%) [3]: 99.8% and 100%
- Population Pyknosed Nuclei (%) [3]: 34.68% and 75%
- Population Tubulin-Different-Phenotype (%) [3]: 28.71% and 13.33%
- Population Apoptotic (%) [4]: 59.41% and 71.68%
- Population Fragmented Nuclei (%) [4]: 4.91% and 5.67%
- Population Hoechst High Intensity Objects (%) [4]: 0.61% and 0%
- Population Membrane Permeable-Phenotype (%) [4]: 0%
- Population Mitochondria Different-Phenotype (%) [4]: 72.86% and 75%
- Population Mitotic Cells (%) [4]: 40.59% and 28.32%
- Population Normal (%) [4]: 99.39% and 100%
- Population Pyknosed Nuclei (%) [4]: 52.15% and 80.14%
- Population Tubulin-Different-Phenotype (%) [4]: 90.71% and 75%
- Total Cell Count [4]: 328 and 141
- Population Apoptotic (%) [5]: 7.95% and 20.65%
- Population Fragmented Nuclei (%) [5]: 1.03% and 6.84%
- Population Healthy Nuclei (%) [5]: 83.45% and 44.74%
- Population Hoechst High Intensity Objects (%) [5]: 0%
- Population Membrane Permeable-Phenotype (%) [5]: 2.71% and 1.18%
- Population Mitochondria Different-Phenotype (%) [5]: 49.88% and 61.18%
- Population Mitotic Cells (%) [5]: 92.05% and 79.35%
- Population Normal (%) [5]: 100%
- Population Apoptotic (%) [6]: 64.8% and 78.16%
- Population Fragmented Nuclei (%) [6]: 2.93% and 2.01%
- Population Healthy Nuclei (%) [6]: 60.41% and 39.6%
- Population Hoechst High Intensity Objects (%) [6]: 0.87% and 1.32%
- Population Membrane Permeable-Phenotype (%) [6]: 0.97% and 3.39%
- Population Mitochondria Different-Phenotype (%) [6]: 96.6% and 88.14%
- Population Mitotic Cells (%) [6]: 35.2% and 21.84%
- Population Normal (%) [6]: 99.13% and 98.68%
- Population Pyknosed Nuclei (%) [6]: 36.66% and 58.39%
- Population Tubulin-Different-Phenotype (%) [6]: 73.3% and 91.53%
- Total Cell Count [6]: 344 and 151

Compound: CN(C)Cc1cccc(NC(=C2C(=O)Nc3cc(C(=O)N(C)C)ccc32)c2ccccc2)c1
- Population Apoptotic (%) [1]: 14.71% and 13.93%
- Population Hoechst High Intensity Objects (%) [1]: 0%
- Population Membrane Permeable-Phenotype (%) [1]: 2.97% and 0%
- Population Mitochondria Different-Phenotype (%) [1]: 27.72% and 21.05%
- Population Mitotic Cells (%) [1]: 85.29% and 86.07%
- Population Normal (%) [1]: 100%
- Population Pyknosed Nuclei (%) [1]: 32.08% and 85.31%
- Total Cell Count [1]: 424 and 143
- Population Apoptotic (%) [2]: 28.57% and 37.07%
- Population Fragmented Nuclei (%) [2]: 3.59% and 6.21%
- Population Hoechst High Intensity Objects (%) [2]: 0.65% and 0%
- Population Membrane Permeable-Phenotype (%) [2]: 0.65% and 0%
- Population Mitochondria Different-Phenotype (%) [2]: 22.58% and 0%
- Population Mitotic Cells (%) [2]: 71.43% and 62.93%
- Population Normal (%) [2]: 99.35% and 100%
- Population Pyknosed Nuclei (%) [2]: 45.75% and 80%
- Population Tubulin-Different-Phenotype (%) [2]: 30.97% and 70%
- Total Cell Count [2]: 308 and 145
- Population Apoptotic (%) [3]: 14.29% and 19.69%
- Population Healthy Nuclei (%) [3]: 68.64% and 31.44%
- Population Hoechst High Intensity Objects (%) [3]: 0% and 1.52%
- Population Membrane Permeable-Phenotype (%) [3]: 1.78% and 1.64%
- Population Mitochondria Different-Phenotype (%) [3]: 11.17% and 11.48%
- Population Mitotic Cells (%) [3]: 85.71% and 80.31%
- Population Normal (%) [3]: 100% and 98.48%
- Population Tubulin-Different-Phenotype (%) [3]: 15.48% and 9.84%
- Total Cell Count [3]: 574 and 197
- Population Apoptotic (%) [4]: 47.22% and 65.45%
- Population Fragmented Nuclei (%) [4]: 1.9% and 4%
- Population Hoechst High Intensity Objects (%) [4]: 0%
- Population Membrane Permeable-Phenotype (%) [4]: 1.58% and 2.94%
- Population Mitochondria Different-Phenotype (%) [4]: 28.85% and 52.94%
- Population Mitotic Cells (%) [4]: 52.78% and 34.55%
- Population Normal (%) [4]: 100%
- Population Pyknosed Nuclei (%) [4]: 29.35% and 73.33%
- Population Tubulin-Different-Phenotype (%) [4]: 57.71% and 41.18%
- Total Cell Count [4]: 368 and 150
- Population Fragmented Nuclei (%) [5]: 9.11% and 4.39%
- Population Healthy Nuclei (%) [5]: 81.42% and 58.77%
- Population Hoechst High Intensity Objects (%) [5]: 0.09% and 1.3%
- Population Membrane Permeable-Phenotype (%) [5]: 9.75% and 2.24%
- Population Mitochondria Different-Phenotype (%) [5]: 13.07% and 33.58%
- Population Mitotic Cells (%) [5]: 98.1% and 79.76%
- Population Normal (%) [5]: 99.91% and 98.7%
- Population Apoptotic (%) [6]: 35.58% and 37.33%
- Population Fragmented Nuclei (%) [6]: 1.61% and 2.67%
- Population Healthy Nuclei (%) [6]: 79.82% and 47.33%
- Population Hoechst High Intensity Objects (%) [6]: 0%
- Population Membrane Permeable-Phenotype (%) [6]: 2.91% and 2.82%
- Population Mitochondria Different-Phenotype (%) [6]: 76.06% and 67.61%
- Population Mitotic Cells (%) [6]: 64.42% and 62.67%
- Population Normal (%) [6]: 100%
- Population Pyknosed Nuclei (%) [6]: 18.57% and 50%
